What was measured:
Mus musculus [1] = assay: Antidepressant activity in po dosed ICEM:CET (SPF Caw) mouse assessed as antagonism of reserpine-induced hypothermia administered via gavage 30 mins before reserpine challenge measured 4 hrs after reserpine treatment; type: functional
How it was run: (§1)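 Groups of ten male mice (18-22 g), fasted 9 h with water until 2 h pre-test. Oral gavage in 0.5% Methocel at doses below the 25 mg/kg screen, 30 min before reserpine 2.5 mg/kg ip. Blepharospasm scored blind at 1 h, rectal temperature at 4 h. ED50 estimated by eye-fit linear plots on semilogarithmic paper.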

Mus musculus [2] = assay: Antidepressant activity in po dosed ICEM:CET (SPF Caw) mouse assessed as antagonism of reserpine-induced blepharospasm administered via gavage 30 mins before reserpine challenge measured 1 hr after reserpine treatment; type: functional; conditions: Mus musculus, ICEM:CET(SPF Caw), po; read-out: ED50; how it was run: as §1
Mus musculus [3] = assay: Anticonvulsant activity in po dosed ICEM:CET (SPF Caw) mouse assessed as antagonism of pentylenetetrazole-induced flexor-extensor tonic convulsions administered via gavage 30 mins before pentylenetetrazole challenge; type: functional
How it was run: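 Male mice, 18-22 g, dosed orally by gavage in 0.5% Methocel (0.1 mL/10 g), starting at a 50 mg/kg screening dose, then graded doses. Pentylenetetrazole 130 mg/kg ip given 30 min later. Ten mice per dose and for controls. Dose preventing flexor-extensor tonic convulsions in 50% of animals read from dose-response curves (ED50).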

[4] = Orientative acute toxicity in po dosed ICEM:CET (SPF Caw) mouse administered via gavage measured for 60 mins after drug dosing by Irwin's test; type: organism-based; conditions: ICEM:CET (SPF Caw), in vivo
How it was run: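 Male ICEM:CET (SPF Caw) mice, 18-22 g. Oral gavage, suspended or dissolved in 0.5% Methocel at 0.1 mL/10 g body weight. Doses of at least 25, 50, 100, 200, 400 and 800 mg/kg, four animals per dose. Animals were observed closely for 60 min after dosing during Irwin's symptomatologic test, and an approximate LD50 was estimated.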

[5] = Mus musculus, ICEM:CET(SPF Caw), po, read-out: ED50

SMILES | ED50 (Mus musculus [1]; [5]) | ED50 (Mus musculus [2]) | ED50 (Mus musculus [3]; [5]) | LD50 at 1 h [4] | ED50 (Mus musculus [1]) | ED50 (Mus musculus [3])
C#CC(C)(C)NC1CN(C2c3ccccc3CCc3ccccc32)C1 | > 25 mg/kg | 9 mg/kg | 19.6 mg/kg | > 800 mg/kg | – | –
CNC1CN(C2c3ccccc3COc3ccccc32)C1.O=C(O)/C=C/C(=O)O (single isomer, unassigned; (+)) | – | 1 mg/kg | – | 200 mg/kg | 4.9 mg/kg | 14 mg/kg
CNCC1CN(C2c3ccccc3CCc3ccccc32)C1 | > 25 mg/kg | > 25 mg/kg | > 50 mg/kg | 200 mg/kg | – | –
CNC1CCN(C2c3ccccc3CCc3ccccc32)C1 (configuration not stated) | > 25 mg/kg | > 25 mg/kg | 45 mg/kg | 200 mg/kg | – | –
CNC1CN(C2c3ccccc3CCc3ccc(OC)cc32)C1 (configuration not stated) | > 25 mg/kg | 14 mg/kg | > 50 mg/kg | 200 mg/kg | – | –
CNC1CN(C2c3ccccc3COc3ccc(OC)cc32)C1 (configuration not stated) | > 25 mg/kg | > 25 mg/kg | 45.8 mg/kg | 200 mg/kg | – | –
CNCC1CCN1C1c2ccccc2CCc2ccccc21 (configuration not stated) | > 25 mg/kg | > 25 mg/kg | > 50 mg/kg | > 800 mg/kg | – | –
CNC1CN(C2c3ccccc3CSc3ccccc32)C1 (configuration not stated) | > 25 mg/kg | 12 mg/kg | 14.7 mg/kg | 200 mg/kg | – | –
CNC1CN(C2c3ccccc3C3(CC3)c3ccccc32)C1 | 11.4 mg/kg | 4.4 mg/kg | 18.5 mg/kg | 200 mg/kg | – | –
CN(C(N)=O)C1CN(C2c3ccccc3CCc3ccccc32)C1 | 12.5 mg/kg | > 12.5 mg/kg | > 12.5 mg/kg | 400 mg/kg | – | –
CN(C)CCC=C1c2ccccc2CCc2ccccc21.Cl [AMITRIPTYLINE HYDROCHLORIDE] | 6.6 mg/kg | 1.3 mg/kg | 8 mg/kg | 100 mg/kg | – | –
COc1ccc2c(c1)C(N1CC(N(C)C)C1)c1ccccc1CO2 (configuration not stated) | > 25 mg/kg | > 25 mg/kg | > 50 mg/kg | 400 mg/kg | – | –
CN(C)C1CN(C2c3ccccc3CSc3ccc(Cl)cc32)C1 (configuration not stated) | > 25 mg/kg | > 25 mg/kg | 50 mg/kg | 400 mg/kg | – | –
CNC1CN(C2c3ccccc3CCc3ccccc32)C1 | 7.3 mg/kg | 2.9 mg/kg | 13.4 mg/kg | 400 mg/kg | – | –
CC(=O)N(C)C1CN(C2c3ccccc3CCc3ccccc32)C1 | > 25 mg/kg | > 25 mg/kg | 28 mg/kg | 400 mg/kg | – | –
CNC1(C)CN(C2c3ccccc3CCc3ccccc32)C1 | > 25 mg/kg | > 25 mg/kg | 44.6 mg/kg | 200 mg/kg | – | –
c1ccc2c(c1)CCc1ccccc1C2N1CCNCC1 | > 25 mg/kg | 24 mg/kg | > 50 mg/kg | 50 mg/kg | – | –
OCCN1CCN(C2CN(C3c4ccccc4CCc4ccccc43)C2)CC1 | > 25 mg/kg | > 25 mg/kg | 31 mg/kg | 400 mg/kg | – | –
CNC1CN(C(c2ccccc2)c2ccccc2)C1 | > 25 mg/kg | 3.5 mg/kg | 9.6 mg/kg | 200 mg/kg | – | –
CNC1CN(C2c3ccccc3CCc3ccc(Cl)cc32)C1 (configuration not stated) | > 25 mg/kg | > 25 mg/kg | 27.9 mg/kg | 400 mg/kg | – | –
CN(C)C1CN(C2c3ccccc3CCc3ccc(Cl)cc32)C1 (configuration not stated) | 8.6 mg/kg | 12.5 mg/kg | 29.9 mg/kg | 400 mg/kg | – | –
CNC1CN(C2c3ccccc3CSc3ccc(OC)cc32)C1 (configuration not stated) | > 25 mg/kg | 21.8 mg/kg | > 50 mg/kg | 400 mg/kg | – | –
NC1CN(C2c3ccccc3CCc3ccccc32)C1 | 12 mg/kg | 5 mg/kg | 17 mg/kg | 200 mg/kg | – | –

From ChEMBL document CHEMBL3227978, “Azetidine derivatives of tricyclic antidepressant agents” (J Med Chem, 1979)
